Laboratory results: ChEMBL document CHEMBL1773069, “Marinoquinolines A-F, pyrroloquinolines from Ohtaekwangia kribbensis (Bacteroidetes)” (J Nat Prod, 2011)
≈ marks a conversion by molar mass, not a printed value. Calls of active or inactive are those of the source. The rule behind the calls is not given here.

What was measured:
HUVEC = test: Cytotoxicity against HUVEC after 5 days by MTT assay; type: cell-based; details: Homo sapiens, 120 h
Summary of the method: (§1)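 Culture media were DMEM for KB-3-1 and L929, EBM-2 for HUVEC and RPMI for MCF-7, each with 10% FBS, at 37 °C under 10% CO2. Serial dilutions from a 1 mg/mL methanol stock were added to cell suspension (50 000/mL). After 5 days, MTT was read at 590 nm. IC50 (50% growth inhibition versus control) came from dose–response curves. Methanol served as negative control.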

Plasmodium falciparum = test: Antimalarial activity against Plasmodium falciparum K1 intra-erythrocytic form; type: functional, organism-based
Trypanosoma cruzi = test: Antiparasitic activity against Trypanosoma cruzi Tulahuen C4 amastigotes; type: functional, organism-based
Leishmania donovani = test: Antileishmanial activity against Leishmania donovani MHOM-ET-67/L82 axenic amastigotes; type: functional, organism-based
Escherichia coli [1] = test: Antimicrobial activity against Escherichia coli at 33.5 ug/ml after 24 to 48 hrs; type: functional, organism-based
[2] = Cytotoxicity against human KB-3-1 cells after 5 days by MTT assay; type: functional, cell-based; details: KB 3-1, 120 h; summary of the method: as §1
L929 = test: Cytotoxicity against mouse L929 cells after 5 days by MTT assay; type: functional, cell-based; details: L929, 120 h; summary of the method: as §1
[3] = test system: Trypanosoma brucei rhodesiense; test: Antiparasitic activity against Trypanosoma brucei rhodesiense STIB 900 trypomastigotes; type: functional, organism-based
L6 = test: Cytotoxicity against rat L6 cells by MTT assay; type: cell-based
MCF7 = test: Cytotoxicity against human MCF7 cells after 5 days by MTT assay; type: functional, cell-based; details: MCF7, 120 h; summary of the method: as §1
Escherichia coli [4] = test: Antimicrobial activity against Escherichia coli after 24 to 48 hrs; type: functional, organism-based
Summary of the method: (§2)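 Broth microdilution in 96-well plates. Bacteria were grown in EBS medium. Yeasts and fungi were grown in MYC medium (1.0% phytone peptone, 1.0% glucose, 50 mM HEPES, pH 7.0). Inoculum was test organism diluted 1:100 in medium. Compound was diluted 1:1 serially from 33.5 to […] μg/mL. Plates were shaken at 600 rpm, 30 °C, for 24–48 h. MIC was the lowest concentration preventing visible growth.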

Nocardia sp. = test: Antibacterial activity against Nocardia flava after 24 to 48 hrs; type: functional; summary of the method: as §2
Rhodotorula glutinis = test: Antifungal activity against Rhodotorula glutinis after 24 to 48 hrs; type: functional; summary of the method: as §2
[5] = test system: Schizosaccharomyces pombe; test: Antifungal activity against Schizosaccharomyces pombe after 24 to 48 hrs; type: functional; summary of the method: as §2
Micrococcus luteus = test: Antibacterial activity against Micrococcus luteus after 24 to 48 hrs; type: functional; summary of the method: as §2
Mucor hiemalis = test: Antifungal activity against Mucor hiemalis after 24 to 48 hrs; type: functional; summary of the method: as §2
[6] = test system: Schizosaccharomyces pombe; test: Antifungal activity against Schizosaccharomyces pombe at 33.5 ug/ml after 24 to 48 hrs; type: functional, organism-based

Row | SMILES | IC50 (Plasmodium falciparum) [µM] | IC50 (Trypanosoma cruzi) [µM] | IC50 (Leishmania donovani) [µM] | IC50 [3] [µM] | IC50 (HUVEC) [µg/mL] | IC50 [2] [µg/mL] | IC50 (L929) [µg/mL] | IC50 (L6) [µM] | IC50 (MCF7) [µg/mL] | also measured
1 | Oc1ccc(Cc2nc3ccccc3c3cc[nH]c23)cc1 [MARINOQUINOLINE D] | 15 | 27 | 120 | 61.2 | 2.5 (≈ 9.11 µM) | 3.2 (≈ 11.7 µM) | 1.1 (≈ 4.01 µM) | 66.4 | 3.2 (≈ 11.7 µM) | Activity (Escherichia coli [4]): inactive; Activity (Nocardia sp.): inactive; Activity (Rhodotorula glutinis): inactive; Activity [5]: inactive; Activity (Micrococcus luteus): inactive; Activity (Mucor hiemalis): inactive
2 | COc1cc([C@@H]2c3cc4c(cc3[C@H](O)[C@H]3COC(=O)[C@H]23)OCO4)cc(OC)c1OC [PODOFILOX] | – | – | – | – | – | – | – | 0.021 | – | –
3 | Nc1nc(N)nc(Nc2ccc([As]3SCC(CO)S3)cc2)n1 (centres undefined) [MELARSOPROL] | – | – | – | 0.012 | – | – | – | – | – | –
4 | CC[C@]1(O)C[C@@H]2CN(CCc3c([nH]c4ccccc34)[C@@](C(=O)OC)(c3cc4c(cc3OC)N(C)[C@H]3[C@@](O)(C(=O)OC)[C@H](OC(C)=O)[C@]5(CC)C=CCN6CC[C@]43[C@@H]65)C2)C1 [VINBLASTINE] | – | – | – | – | – | 0.0086 (≈ 0.0106 µM) | 0.018 (≈ 0.0222 µM) | – | – | –
5 | O=C(c1c[nH]c2ccccc12)c1nc2ccccc2c2cc[nH]c12 [MARINOQUINOLINE F] | 1.7 | 21.8 | 16.1 | 39 | 2.8 (≈ 8.99 µM) | 0.3 (≈ 0.964 µM) | 4.1 (≈ 13.2 µM) | 12.5 | 1.6 (≈ 5.14 µM) | Activity [6]: Active

Now from value to compound, other results behind:

Row | IC50 (Plasmodium falciparum) [µM] | IC50 (Trypanosoma cruzi) [µM] | IC50 (Leishmania donovani) [µM] | IC50 [3] [µM] | SMILES | IC50 (HUVEC) [µg/mL] | IC50 [2] [µg/mL] | IC50 (L929) [µg/mL] | IC50 (L6) [µM] | IC50 (MCF7) [µg/mL] | also measured
6 | 9.8 | 29.5 | > 549 | 54.4 | Cc1nc2ccccc2c2cc[nH]c12 [MARINOQUINOLINE A] | 1.5 (≈ 8.23 µM) | 2.2 (≈ 12.1 µM) | 5.5 (≈ 30.2 µM) | 30.6 | 3.5 (≈ 19.2 µM) | Activity (Escherichia coli [1]): Active
7 | 5.5 | 28.3 | 58.8 | 42.2 | c1ccc(Cc2nc3ccccc3c3cc[nH]c23)cc1 [MARINOQUINOLINE C] | 0.55 (≈ 2.13 µM) | 2 (≈ 7.74 µM) | 5.4 (≈ 20.9 µM) | 39.1 | 2.6 (≈ 10.1 µM) | MIC (Rhodotorula glutinis): 33.5 µg/mL (≈ 130 µM); MIC [5]: 33.5 µg/mL (≈ 130 µM)
8 | 7.6 | 23.6 | 63.9 | 51.5 | c1ccc2c(c1)nc(-c1c[nH]c3ccccc13)c1[nH]ccc12 [MARINOQUINOLINE E] | 5.8 (≈ 20.5 µM) | 4.5 (≈ 15.9 µM) | 5.5 (≈ 19.4 µM) | 35.6 | 1.9 (≈ 6.71 µM) | MIC (Nocardia sp.): 33.5 µg/mL (≈ 118 µM); MIC (Rhodotorula glutinis): 33.5 µg/mL (≈ 118 µM); MIC [5]: 33.5 µg/mL (≈ 118 µM); MIC (Micrococcus luteus): 33.5 µg/mL (≈ 118 µM); MIC (Mucor hiemalis): 33.5 µg/mL (≈ 118 µM)
